Consider eight compounds from ChEMBL document CHEMBL1127343, “"Glycylcyclines". 3. 9-Aminodoxycyclinecarboxamides” (1994).

In brackets after ≈: the same amount, converted by molar mass.

Holding throughout (type): functional
Test [1] concerns Escherichia coli. Kind of test: In vitro antibacterial activity was measured on gram negative bacteria Escherichia coli J3272 tet-C(efflux resistance) cell lines.
For test [2], the system named is Escherichia coli. In words: In vitro antibacterial activity was measured on gram negative bacteria Escherichia coli J3272 tet-D(efflux resistance) cell lines.
Test [3] has as its system Escherichia coli. In words: In vitro antibacterial activity was measured on gram negative bacteria Escherichia coli PRP-1 tet-a(efflux resistance) cell lines.
The subject of test [4] is Escherichia coli. Kind of test: In vitro antibacterial activity was measured on gram negative bacteria Escherichia coli UBMS 88-1 tet-B(efflux resistance) cell lines.
Test [5] concerns Escherichia coli. In words: In vitro antibacterial activity was measured on gram negative bacteria Escherichia coli UBMS 90-4 tet-M (ribosomal protection) cell lines. The method, boiled down: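 Agar dilution MIC on Mueller-Hinton II agar. Inoculum (1–5) × 10^5 CFU/mL, drug range 32–0.004 μg/mL. Plates incubated 18 h at 35 °C in a forced-air incubator. MIC is the lowest concentration that inhibits growth. The strain panel covered tetracycline-sensitive and -resistant strains. Tetracycline, minocycline and doxycycline were run as standards in each assay.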

The test system of test [6] is Escherichia coli. In words: In vitro antibacterial activity was measured on gram negative bacteria Escherichia coli UBMS 90-5 sensitive cell lines. The method, boiled down:
(§1)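 MIC by agar dilution on Mueller-Hinton II agar; inoculum (1–5) × 10^5 CFU/mL; antibiotic range 32–0.004 μg/mL; plates incubated 18 h at 35 °C in forced-air incubator. MIC taken as lowest concentration inhibiting growth. Tetracycline, minocycline and doxycycline run as standards in each assay.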

For test [7], the system named is Staphylococcus aureus. Kind of test: In vitro antibacterial activity was measured on gram positive bacteria Staphylococcus aureus UBMS 90-1 tet-M (ribosomal protection) cell lines. Summed up:
as §1

For test [8], the system named is Staphylococcus aureus. In words: In vitro antibacterial activity was measured on gram positive bacteria Staphylococcus aureus UBMS 90-3 sensitive cell lines. Summed up: as §1
Test [9] has as its system Staphylococcus aureus. Kind of test: In vitro antibacterial activity was measured on gram positive bacteria Staphylococcus aureus smith cell lines. Summed up:
as §1

In test [10] the test system is Staphylococcus aureus. In words: In vitro antibacterial activity was measured on gram positive bacteria Staphylococcus aureus UBMS 88-7 tet-k(efflux resistance) cell lines.

On to `CN[C@@H](CC(C)C)C(=O)Nc1ccc2c(c1O)C(=O)C1=C(O)[C@]3(O)C(O)=C(C(N)=O)C(=O)[C@@H](N(C)C)C3[C@@H](O)C1[C@H]2C` (stereo partly drawn), for which the MIC in test [1] stood at 8 µg/mL (≈ 13.6 µM); in test [2] it was 2 µg/mL (≈ 3.41 µM); in test [3], 16 µg/mL (≈ 27.3 µM); in [4] it was 8 µg/mL (≈ 13.6 µM); in test [5], 4 µg/mL (≈ 6.82 µM); in test [6], 4 µg/mL (≈ 6.82 µM). Moreover, the MIC in test [7] was 2 µg/mL (≈ 3.41 µM); in test [8], 1 µg/mL (≈ 1.7 µM); in test [9], 2 µg/mL (≈ 3.41 µM).

On to `CC(C)C[C@H](N)C(=O)Nc1ccc2c(c1O)C(=O)C1=C(O)[C@]3(O)C(O)=C(C(N)=O)C(=O)[C@@H](N(C)C)C3CC1C2` (stereo partly drawn), for which the MIC in test [1] is 4 µg/mL (≈ 7.37 µM); in test [2] it was 1 µg/mL (≈ 1.84 µM); in [3] it was 4 µg/mL (≈ 7.37 µM); in test [4], 4 µg/mL (≈ 7.37 µM); in [5], 2 µg/mL (≈ 3.69 µM); in test [6] it was 2 µg/mL (≈ 3.69 µM). Moreover, the MIC in [7] is 1 µg/mL (≈ 1.84 µM); in test [8], 1 µg/mL (≈ 1.84 µM); in test [9], 2 µg/mL (≈ 3.69 µM).

As for `CC(C)[C@H](N)C(=O)Nc1ccc2c(c1O)C(=O)C1=C(O)[C@]3(O)C(O)=C(C(N)=O)C(=O)[C@@H](N(C)C)C3[C@@H](O)C1[C@H]2C` (stereo partly drawn), the MIC was determined as 8 µg/mL (≈ 14.3 µM) in test [1]; 1 µg/mL (≈ 1.79 µM) in test [2]; 32 µg/mL (≈ 57.3 µM) in test [3]; 4 µg/mL (≈ 7.16 µM) in test [4]; 2 µg/mL (≈ 3.58 µM) in test [5]; 2 µg/mL (≈ 3.58 µM) in [6]. The MIC was found to be 8 µg/mL (≈ 14.3 µM) in [10], 2 µg/mL (≈ 3.58 µM) in [7], 0.5 µg/mL (≈ 0.895 µM) in test [8] and 1 µg/mL (≈ 1.79 µM) in test [9].

For the compound `C[C@H]1c2ccc(NC(=O)[C@@H](N)Cc3ccccc3)c(O)c2C(=O)C2=C(O)[C@]3(O)C(O)=C(C(N)=O)C(=O)[C@@H](N(C)C)C3[C@@H](O)C21` (stereo partly drawn), the MIC in test [2] turned out to be 1 µg/mL (≈ 1.65 µM); in test [3], 8 µg/mL (≈ 13.2 µM); in [5], 2 µg/mL (≈ 3.3 µM); in [6] it was 4 µg/mL (≈ 6.59 µM); in test [10] it was 4 µg/mL (≈ 6.59 µM); in test [7] it was 1 µg/mL (≈ 1.65 µM). The values for the MIC in test [8] and in test [9] were 0.5 µg/mL (≈ 0.824 µM) and 0.25 µg/mL (≈ 0.412 µM), respectively.

For the compound `C[C@H]1c2ccc(NC(=O)[C@@H]3CCCN3)c(O)c2C(=O)C2=C(O)[C@]3(O)C(O)=C(C(N)=O)C(=O)[C@@H](N(C)C)C3[C@@H](O)C21` (stereo partly drawn), the MIC amounted to 8 µg/mL (≈ 14.4 µM) in [1]; 1 µg/mL (≈ 1.8 µM) in test [2]; 16 µg/mL (≈ 28.7 µM) in [3]; 4 µg/mL (≈ 7.19 µM) in test [4]; 2 µg/mL (≈ 3.59 µM) in test [5]; 2 µg/mL (≈ 3.59 µM) in [6]. For the same compound, the MIC in test [7] worked out at 4 µg/mL (≈ 7.19 µM); in test [8], 1 µg/mL (≈ 1.8 µM); in test [9], 2 µg/mL (≈ 3.59 µM).

`CC[C@H](C)[C@H](N)C(=O)Nc1ccc2c(c1O)C(=O)C1=C(O)[C@]3(O)C(O)=C(C(N)=O)C(=O)[C@@H](N(C)C)C3[C@@H](O)C1[C@H]2C` (stereo partly drawn): the MIC in test [1] amounted to 4 µg/mL (≈ 6.99 µM); in [2], 0.5 µg/mL (≈ 0.873 µM); in test [3] it was 16 µg/mL (≈ 27.9 µM); in [4], 2 µg/mL (≈ 3.49 µM); in test [5], 1 µg/mL (≈ 1.75 µM); in test [6] it was 1 µg/mL (≈ 1.75 µM). For the same compound, the MIC in test [10] turned out to be 2 µg/mL (≈ 3.49 µM); in test [7], 1 µg/mL (≈ 1.75 µM); in test [8] it was 0.25 µg/mL (≈ 0.437 µM); in test [9] it was 1 µg/mL (≈ 1.75 µM).

Regarding `C[C@H]1c2ccc(NC(=O)[C@H](N)Cc3ccccc3)c(O)c2C(=O)C2=C(O)[C@]3(O)C(O)=C(C(N)=O)C(=O)[C@@H](N(C)C)C3[C@@H](O)C21` (stereo partly drawn), the MIC in test [2] came out at 1 µg/mL (≈ 1.65 µM); in test [3], 16 µg/mL (≈ 26.4 µM); in test [5], 2 µg/mL (≈ 3.3 µM); in test [6], 4 µg/mL (≈ 6.59 µM); in [10], 16 µg/mL (≈ 26.4 µM); in [7], 8 µg/mL (≈ 13.2 µM). Further, the figures for the MIC in [8] and in test [9] were 1 µg/mL (≈ 1.65 µM) and 0.5 µg/mL (≈ 0.824 µM), respectively.

Take `C[C@H]1c2ccc(NC(=O)[C@@H](N)CC3CCCCC3)c(O)c2C(=O)C2=C(O)[C@]3(O)C(O)=C(C(N)=O)C(=O)[C@@H](N(C)C)C3[C@@H](O)C21` (stereo partly drawn): the MIC in test [1] worked out at 8 µg/mL (≈ 13.1 µM); in test [2] it was 2 µg/mL (≈ 3.26 µM); in [3], 8 µg/mL (≈ 13.1 µM); in [4] it was 8 µg/mL (≈ 13.1 µM); in test [5] it was 4 µg/mL (≈ 6.53 µM); in test [6] it was 4 µg/mL (≈ 6.53 µM). Moreover, the MIC was 2 µg/mL (≈ 3.26 µM) in test [10], 8 µg/mL (≈ 13.1 µM) in test [7], 0.5 µg/mL (≈ 0.816 µM) in [8] and 1 µg/mL (≈ 1.63 µM) in test [9].
